From ChEMBL document CHEMBL1124441, “Synthesis of congeners and prodrugs. 3. Water-soluble prodrugs of taxol with potent antitumor activity” (1989) come the findings set out here.

Each structure is given as a SMILES string.

In test [1] the test system is B16. As to the kind of experiment: Difference in body weight in grams between test and control animals at a dose of 5 mg/kg intraperitoneally. In kind it is functional, Mus musculus. Conditions: route intraperitoneal. The method, boiled down: (§1)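 B16 melanoma system: 10⁶ tumor cells inoculated ip on day 0. Drug given ip once daily for 9 days (Q01Dx09) starting day 1, dose as mg/kg body weight per injection. Read-out is the body-weight difference in grams, treated minus control animals. Early deaths, taken as toxicity, are scored on day 4.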

Test [2] concerns B16. In words: Antitumor activity in B16 Melanoma system animals is indicated by survivors on day 4 at a dose of 10 mg/kg intraperitoneally. In kind it is functional, Mus musculus. Also on record: reference not given here. Conditions: route intraperitoneal. The method, boiled down:
(§2)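 B16 melanoma, 10^6 cells inoculated ip on day 0. Ip treatment started day 1, schedule Q01Dx09 (one dose daily for 9 days). The score is live animals on day 4 over total animals; early deaths are taken as drug toxicity.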

Test [3] concerns B16. As to the kind of experiment: Antitumor activity in B16 Melanoma system animals is indicated by survivors on day 4 at a dose of 20 mg/kg intraperitoneally. It is filed as functional, Mus musculus. The arrangement: reference not given here. The following applies: route intraperitoneal. The method, boiled down: as §2
Test [4] concerns B16. In words: Antitumor activity in B16 Melanoma system animals is indicated by survivors on day 4 at a dose of 40 mg/kg intraperitoneally. In kind it is functional, Mus musculus. Conditions: route intraperitoneal. In a few lines:
as §2

For test [5], the system named is B16. As to the kind of experiment: Difference in body weight in grams between test and control animals at a dose of 20 mg/kg intraperitoneally. It is filed as functional, Mus musculus. Conditions: route intraperitoneal. In a few lines:
as §1

Test [6] deals with B16. In words: Difference in body weight in grams between test and control animals at a dose of 40 mg/kg intraperitoneally. It is filed as functional, Mus musculus. Conditions: route intraperitoneal. The method, boiled down:
as §1

Test [7] relates to B16. In words: Percent of median lifetime of test animals divided by the median lifetime of control animals at a dose of 20 mg/kg intraperitoneally. In kind it is functional, Mus musculus. Conditions: route intraperitoneal. The method, boiled down:
(§3)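 B16 melanoma inoculated ip (10⁶ cells) on day 0. Daily ip treatment for 9 days (Q01Dx09) begins day 1, dosed per injection in mg/kg. %T/C is the median lifespan of treated animals divided by that of tumored untreated controls, ×100. Cures are animals alive on the last test day. Toxic deaths are assessed on day 4.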

The subject of test [8] is B16. In words: Percent of median lifetime of test animals divided by the median lifetime of control animals at a dose of 40 mg/kg intraperitoneally; Toxic. In kind it is functional, organism-based. The arrangement: dose 40 mg/kg. The following applies: Mus musculus. In a few lines:
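B16 melanoma, 10^6 cells ip on day 0, ip treatment from day 1, Q01Dx09 (single dose daily for 9 days). %T/C is median lifetime of treated over untreated tumored controls, times 100. Early deaths are assessed on day 4 for toxicity. Cures are animals alive on the last test day.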

Test [9] has as its system B16. As to the kind of experiment: Percent of median lifetime of test animals divided by the median lifetime of control animals at a dose of 5 mg/kg intraperitoneally. It is filed as functional, Mus musculus. The following applies: route intraperitoneal. In a few lines:
as §3

The subject of test [10] is B16. In words: Difference in body weight in grams between test and control animals at a dose of 10 mg/kg intraperitoneally. In kind it is functional, Mus musculus. The following applies: route intraperitoneal. In a few lines: as §1
For test [11], the system named is B16. As to the kind of experiment: Percent of median lifetime of test animals divided by the median lifetime of control animals at a dose of 10 mg/kg intraperitoneally. It is filed as functional, Mus musculus. Conditions: route intraperitoneal. The method, boiled down: as §3
Test [12] deals with B16. In words: Antitumor activity in B16 Melanoma system animals is indicated by survivors on day 4 at a dose of 5 mg/kg intraperitoneally. It is filed as functional, Mus musculus. Conditions: route intraperitoneal. In a few lines:
as §2

For test [13], the system named is B16. As to the kind of experiment: Antitumor activity in B16 Melanoma system animals is indicated by survivors on day 4 at a dose of 2.5 mg/kg intraperitoneally. It is filed as functional, Mus musculus. The arrangement: reference not given here. Conditions: route intraperitoneal. In a few lines: as §2
The test system of test [14] is B16. In words: Difference in body weight in grams between test and control animals at a dose of 2.5 mg/kg intraperitoneally. It is filed as functional, Mus musculus. Conditions: route intraperitoneal. The method, boiled down: as §1
The subject of test [15] is B16. In words: Percent of median lifetime of test animals divided by the median lifetime of control animals at a dose of 40 mg/kg intraperitoneally. In kind it is functional, Mus musculus. The following applies: route intraperitoneal. In a few lines:
as §3

For test [16], the system named is B16. In words: Percent of median lifetime of test animals divided by the median lifetime of control animals at a dose of 2.5 mg/kg intraperitoneally. It is filed as functional, Mus musculus. Conditions: route intraperitoneal. In a few lines: as §3
For test [17], the system named is B16. As to the kind of experiment: Antitumor activity in B16 Melanoma system animals is indicated by survivors on day 4 at a dose of 1.25 mg/kg intraperitoneally. Conditions: route intraperitoneal. It is filed as functional, Mus musculus. In a few lines: as §2
The test system of test [18] is B16. As to the kind of experiment: Difference in body weight in grams between test and control animals at a dose of 1.25 mg/kg intraperitoneally. In kind it is functional, Mus musculus. Conditions: route intraperitoneal. In a few lines:
as §1

Test [19] relates to B16. In words: Percent of median lifetime of test animals divided by the median lifetime of control animals at a dose of 1.25 mg/kg intraperitoneally. In kind it is functional, Mus musculus. Conditions: route intraperitoneal. The method, boiled down:
as §3

The test system of test [20] is B16. In words: Difference in body weight in grams between test and control animals at a dose of 44 mg/kg intraperitoneally. Conditions: route intraperitoneal. It is filed as functional, Mus musculus. The method, boiled down: as §1
The subject of test [21] is B16. In words: Antitumor activity in B16 Melanoma system animals is indicated by survivors on day 4 at a dose of 11 mg/kg intraperitoneally. In kind it is functional, Mus musculus. Conditions: route intraperitoneal. The method, boiled down: as §2
For test [22], the system named is B16. As to the kind of experiment: Antitumor activity in B16 Melanoma system animals is indicated by survivors on day 4 at a dose of 2.75 mg/kg intraperitoneally. It is filed as functional, Mus musculus. The following applies: route intraperitoneal. The method, boiled down: as §2
For test [23], the system named is B16. In words: Antitumor activity in B16 Melanoma system animals is indicated by survivors on day 4 at a dose of 22 mg/kg intraperitoneally. The following applies: route intraperitoneal. In kind it is functional, Mus musculus. In a few lines:
as §2

Test [24] deals with B16. As to the kind of experiment: Antitumor activity in B16 Melanoma system animals is indicated by survivors on day 4 at a dose of 44 mg/kg intraperitoneally. It is filed as functional, Mus musculus. Conditions: route intraperitoneal. The method, boiled down: as §2
Test [25] relates to B16. As to the kind of experiment: Antitumor activity in B16 Melanoma system animals is indicated by survivors on day 4 at a dose of 5.5 mg/kg intraperitoneally. The following applies: route intraperitoneal. In kind it is functional, Mus musculus. In a few lines:
as §2

In test [26] the test system is B16. In words: Difference in body weight in grams between test and control animals at a dose of 22 mg/kg intraperitoneally. The following applies: route intraperitoneal. It is filed as functional, Mus musculus. The method, boiled down:
as §1

Test [27] has as its system B16. In words: Percent of median lifetime of test animals divided by the median lifetime of control animals at a dose of 2.75 mg/kg intraperitoneally. It is filed as functional, Mus musculus. Conditions: route intraperitoneal. In a few lines:
as §3

In test [28] the test system is B16. As to the kind of experiment: Percent of median lifetime of test animals divided by the median lifetime of control animals at a dose of 22 mg/kg intraperitoneally. It is filed as functional, Mus musculus. The following applies: route intraperitoneal. In a few lines:
as §3

Test [29] deals with B16. As to the kind of experiment: Percent of median lifetime of test animals divided by the median lifetime of control animals at a dose of 44 mg/kg intraperitoneally. In kind it is functional, Mus musculus. Conditions: route intraperitoneal. In a few lines: as §3
Test [30] has as its system B16. In words: Percent of median lifetime of test animals divided by the median lifetime of control animals at a dose of 5.5 mg/kg intraperitoneally. It is filed as functional, Mus musculus. The following applies: route intraperitoneal. In a few lines:
as §3

In test [31] the test system is B16. As to the kind of experiment: Percent of median lifetime of test animals divided by the median lifetime of control animals at a dose of 11 mg/kg intraperitoneally. It is filed as functional, Mus musculus. The following applies: route intraperitoneal. In a few lines: as §3

Broadly, the T/C is the result in the treated group divided by that in the control group, in per cent.

Consider `CC(=O)OC1C(=O)[C@@]2(C)[C@H]([C@H](OC(=O)c3ccccc3)[C@]3(O)CC(OC(=O)C(O)C(NC(=O)c4ccccc4)c4ccccc4)C(C)=C1C3(C)C)[C@]1(OC(C)=O)CO[C@@H]1C[C@@H]2O` (some centres not stated), for which the Weight difference in the test with B16 [1] is listed as -0.2 g; in the test on B16 [5], 0 g; in the test with B16 [6], -1.2 g; in the test with B16 [10] it was 0 g. In addition, the Activity in the test with B16 [2], with B16 [3] and with B16 [4] was 10 in each case. The T/C with B16 [7] was 96%; in the test with B16 [8], “Toxic”; with B16 [9] it was 175%; in the test with B16 [11], 139%. The “Survivors on day 4” value with B16 [12] worked out at 10.
With `CC(=O)OC1C(=O)[C@@]2(C)[C@H]([C@H](OC(=O)c3ccccc3)[C@]3(O)CC(OC(=O)C(OC(=O)CCC(=O)O)C(NC(=O)c4ccccc4)c4ccccc4)C(C)=C1C3(C)C)[C@]1(OC(C)=O)CO[C@@H]1C[C@@H]2O` (some centres not stated), the Weight difference in the test on B16 [1] came out at 0.4 g; in the test on B16 [14], 0 g; with B16 [5], 0 g; with B16 [6], 0 g; in the test with B16 [10] it was 0.4 g. Further, the Activity in the test with B16 [2], in the test with B16 [13], with B16 [3] and in the test on B16 [4] was 10 throughout. For the same compound, the T/C was found to be 154% in the test with B16 [7]; 185% in the test with B16 [15]; 154% in the test on B16 [9]; 119% with B16 [16]; 159% in the test with B16 [11]. The “Survivors on day 4” value in the test with B16 [12] is 10.
As to `CC(=O)OC1C(=O)[C@@]2(C)[C@H]([C@H](OC(=O)c3ccccc3)[C@]3(O)CC(OC(=O)C(OC(=O)CCC(=O)[O-])C(NC(=O)c4ccccc4)c4ccccc4)C(C)=C1C3(C)C)[C@]1(OC(C)=O)CO[C@@H]1C[C@@H]2O.[Na+]` (some centres not stated), the Weight difference with B16 [1] is 0 g; with B16 [14], 0.4 g; in the test with B16 [5], -0.2 g; in the test on B16 [6] it was 0.6 g; in the test with B16 [18], 0.1 g; in the test on B16 [10], 0.6 g. In addition, the Activity in the test with B16 [17], in the test with B16 [2], with B16 [13], in the test with B16 [3] and with B16 [4] was 10 throughout. In addition, the T/C in the test with B16 [7] is reported as 201%; in the test with B16 [15] it was 218%; in the test with B16 [9], 166%; in the test with B16 [16], 159%; with B16 [19], 111%; in the test with B16 [11] it was 183%. In the test on B16 [12], the “Survivors on day 4” value is 10.
Turning to `CC(=O)OC1C(=O)[C@]2(C)[C@@H](OC(=O)CCC(=O)[O-])C[C@H]3OC[C@@]3(OC(C)=O)[C@H]2[C@H](OC(=O)c2ccccc2)[C@]2(O)CC(OC(=O)C(OC(=O)CCC(=O)[O-])C(NC(=O)c3ccccc3)c3ccccc3)C(C)=C1C2(C)C.[Na+].[Na+]` (some centres not stated), the Weight difference in the test with B16 [20] and in the test with B16 [26] was 0 g in each case. Also, the Activity in the test on B16 [21], in the test with B16 [22], in the test on B16 [23], in the test on B16 [24] and in the test on B16 [25] was 10 throughout. Further, the T/C with B16 [27] worked out at 120%; in the test with B16 [28], 109%; with B16 [29] it was 166%; in the test on B16 [30] it was 114%; in the test with B16 [31], 149%.
